Experimental data gathered from unrelated publications.
Lines come from different studies, so protocols differ.

SMILES | target | assay | setting | quantity | value
COc1ncccc1-c1cnn2ccc(N3CCN(C(=O)OC(C)C)CC3)nc12 | Receptor-interacting serine/threonine-protein kinase 4 (RIPK4, Homo sapiens, UniProt P57078) | binding, competition with immobilised ligand | 1 µM | remaining binding | 70%
CNCCN1CCC(OCc2ccccc2)CC1 | Protein arginine N-methyltransferase 6 (PRMT6, Homo sapiens, UniProt Q96LA8) | thermal stability, DSF | 200 µM | ΔTm | 11.3 °C
CCN(CC)CCCC[C@H](NC(=O)[C@H](CC(C)C)NC(=O)[C@H](C)NC(=O)[C@H](Cc1ccccc1)NC(=O)c1ccc(C(C)(C)C)cc1)C(=O)N[C@@H](CO)C(=O)OC | Histone acetyltransferase p300 (EP300, Homo sapiens, UniProt Q09472) | thermal stability, DSF | 25 µM | ΔTm | 0.7 °C
COc1ccc(S(=O)(=O)N(CC(=O)NO)CC(C)C)cc1 | Neutrophil collagenase (MMP8, Homo sapiens, UniProt P22894) | enzyme activity, inhibitor | 0.1 µM | inhibition | 43%
Cc1nn(C)cc1-c1nc2c(N3CCN(Cc4ccc(Cl)cc4)CC3)c(Cl)cnc2[nH]1 | Tyrosine-protein kinase ABL1, non-phosphorylated (ABL1, Homo sapiens, UniProt P00519, F317L) | binding, competition with immobilised ligand | 1 µM | remaining binding | 100%
Cn1cc(-c2cc(F)cc(N3CCn4c(cc5c4CCCC5)C3=O)c2CO)cc(Nc2ccc(N3CCN(C4COC4)CC3)cn2)c1=O | Tyrosine-protein kinase ABL1 (ABL1, Homo sapiens, UniProt P00519, T315I) | enzyme activity, inhibitor | 0.1 µM | inhibition | 4%
CC[C@@H]1CN2CC[C@@]3(O)C(=Nc4cccc(C)c43)[C@@H]2C[C@@H]1/C(=C\OC)C(=O)OC | Delta-type opioid receptor (OPRD1, Homo sapiens, UniProt P41143) | β-arrestin recruitment, agonist | – | Emax | > 100%
O=C(O)C(F)(F)C(F)(F)C(F)(F)C(F)(F)C(F)(F)C(F)(F)C(F)(F)F | Solute carrier family 22 member 11 (SLC22A11, Homo sapiens, UniProt Q9NSA0) | transporter uptake, substrate | pH 6.8 | Km | 9.95 µM
C#Cc1n[nH]c2c(-c3cn(C(C)c4ccccn4)c(=O)[nH]c3=O)cc(F)cc12 (stereo not shown) | Insulin-like growth factor 1 receptor (IGF1R, Homo sapiens, UniProt P08069) | enzyme activity, inhibitor | 1 µM | inhibition | -0.9%
Nc1ncc(-c2nc(N3CCOCC3)nc(N3CCOCC3)n2)c(C(F)F)n1 | Androgen receptor (AR, Homo sapiens, UniProt P10275) | cell-free assay, radioligand | 10 µM | remaining signal | 89.3%
